Results on two molecules are retold here after ChEMBL document CHEMBL2062493, “Synthesis and evaluation of [¹¹C]Cimbi-806 as a potential PET ligand for 5-HT₇ receptor imaging” (Bioorg Med Chem, 2012).

The nature of series [1]: Drug uptake in Danish Landrace pig striatum at 468+/-31 MBq, iv up to 20 mins by PET scanning. The following applies: in vivo. It is filed as ADME, organism-based, Sus scrofa. In outline:
(§1)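 Images were co-registered to an MRI atlas of the pig brain. Striatum was the mean of caudate and putamen, thalamus the mean of lateral and medial thalamus, and each region left/right averaged. Uptake is expressed as SUV (kBq/mL normalized to injected dose per kg). For the blocking condition, SB-269970 was infused at 0.5–1.0 mg/kg/h from 30 min before the second scan.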

The nature of series [2]: Drug uptake in Danish Landrace pig cerebellum at 468+/-31 MBq, iv after 20 mins by PET scanning. The note with it: in vivo. It counts as ADME, organism-based, Sus scrofa. The procedure, abridged: as §1
Series [3] in a line: Drug uptake in Danish Landrace pig striatum pre-treated with SB269970 at 468+/-31 MBq, iv administered 30 mins post SB269970-treatment measured up to 20 mins by PET scanning. It is filed as ADME, organism-based, Sus scrofa. The following applies: in vivo. The procedure, abridged: as §1
Series [4] can be described thus: Drug uptake in Danish Landrace pig cerebellum at 468+/-31 MBq, iv up to 20 mins by PET scanning. It is filed as ADME, organism-based, Sus scrofa. The following applies: in vivo. The procedure, abridged: as §1
Series [5] in a line: Drug uptake in Danish Landrace pig thalamus pre-treated with SB269970 at 468+/-31 MBq, iv administered 30 mins post SB269970-treatment measured up to 20 mins by PET scanning. It is filed as ADME, organism-based, Sus scrofa. The note with it: in vivo. In outline:
as §1

Series [6] relates to Plasma. As to the kind of experiment: Drug metabolism in Danish Landrace pig plasma pre-treated with SB269970 at 468+/-31 MBq, iv administered 30 mins post SB269970-treatment measured upto 90 mins. It counts as ADME, organism-based, Sus scrofa. The following applies: in vivo. The procedure, abridged:
(§2)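 Blood was drawn at 2.5–90 min and centrifuged; plasma was filtered 0.45 µm and analysed for parent and radiometabolites by column-switching HPLC with online radioactivity detection. For the blocking condition, SB-269970 was infused at 0.5–1.0 mg/kg/h from 30 min before the second scan and continued throughout it.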

A short description of series [7]: Drug uptake in Danish Landrace pig striatum at 468+/-31 MBq, iv after 20 mins by PET scanning. The following applies: in vivo. It counts as ADME, organism-based, Sus scrofa. The procedure, abridged:
as §1

Series [8] is described as follows: Free fraction in Danish Landrace pig plasma at 5 MBq after 3 hrs by equilibrium dialysis. It counts as ADME, cell-free, Sus scrofa.
Series [9] is described as follows: Drug uptake in Danish Landrace pig thalamus at 468+/-31 MBq, iv up to 20 mins by PET scanning. The following applies: in vivo. It is filed as ADME, organism-based, Sus scrofa. In outline:
as §1

The subject of series [10] is Plasma. As to the kind of experiment: Drug metabolism in Danish Landrace pig plasma at 468+/-31 MBq, iv. It counts as ADME, Sus scrofa. The procedure, abridged:
as §2

Series [11] can be described thus: Drug uptake in Danish Landrace pig thalamus at 468+/-31 MBq, iv after 20 mins by PET scanning. It counts as ADME, organism-based, Sus scrofa. The note with it: in vivo. In outline:
as §1

The nature of series [12]: Drug uptake in Danish Landrace pig cerebellum pre-treated with SB269970 at 468+/-31 MBq, iv administered 30 mins post SB269970-treatment measured up to 20 mins by PET scanning. It is filed as ADME, organism-based, Sus scrofa. The following applies: in vivo. The procedure, abridged: as §1
The nature of series [13]: Displacement of [3H]SB269970 from 5HT7R in Danish Landrace pig brain section after 2 hrs by autoradiography. Details: species or system Sus scrofa; call rule not given here. The procedure, abridged: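 Pig brain sections incubated 2 h with [3H]SB-269970 plus varying competitor in 50 mM Tris–HCl pH 7.4. Washes were 3 × 5 min in ice-cold buffer, then a dip in ice-cold water. Sections were dried and exposed to tritium-sensitive plates for 14 days. Specific binding (total minus non-specific) was plotted against competitor concentration.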

Series [14] can be described thus: Lipophilicity, log D of the compound at pH 7.4 by HPLC analysis. It counts as physicochemical. The note with it: buffer. In outline:
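Measured by RP-HPLC on a C8 column at 37 °C with 50:50 25 mM sodium phosphate pH 7.4/MeOH at 2 mL/min and UV detection at 254 nm. LogD was derived from log retention factor via a calibration line of reference compounds with known logD.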

Regarding `COc1cccc(OC)c1-c1cccc(CCN(C)[11CH3])c1`, the Drug uptake entry in series [1] is “Active”; in series [2], “Not Active”; in series [3], “Not Active”; in series [4], “Active”; in series [5] it was “Not Active”; in series [7] it was “Not Active”. The results for the Drug uptake result in [9], in [11] and in series [12] were “Active”, “Not Active” and “Not Active”, respectively. The Drug metabolism result in series [6] and in series [10] was “Active” throughout. In addition, the fraction unbound at 3 h, 5 MBq in [8] stood at 0.235.
As for `COc1cccc(OC)c1-c1cccc(CCN(C)C)c1`, the Ki in [13] worked out at 8.82 nM. In addition, in series [14], the logD was determined as 4.4.
